Laboratory results published in EPA's CvTdb concentration-time database.

How the values were obtained:
[1] = test system: rabbit; test: concentration in blood after dosing; conditions: dosed: hexachlorocyclohexane, 25 mg/kg, oral, female
Method in brief: (§1)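 Points were largely digitised from plot screenshots with WebPlotDigitizer or otherwise copied from tables, and they remain in the units each source reported. They come from published in vivo toxicokinetic studies and two structured collections. Sampling and analytical methods follow each source and were often not reported.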

[2] = test system: rat; test: concentration in skin after dosing; conditions: dosed: benzo(a)pyrene, 40 umol/kg, iv, male, Sprague Dawley
[3] = test system: rat; test: concentration in lung after dosing; conditions: dosed: benzo(a)pyrene, 40 umol/kg, iv, male, Sprague Dawley
[4] = test system: rat; test: concentration in feces after dosing; conditions: dosed: benzo(a)pyrene, 40 umol/kg, iv, male, Sprague Dawley
[5] = test system: rat; test: concentration in liver after dosing; conditions: dosed: benzo(a)pyrene, 40 umol/kg, iv, male, Sprague Dawley
[6] = test system: rat; test: concentration in blood after dosing; conditions: dosed: benzo(a)pyrene, 40 umol/kg, iv, male, Sprague Dawley
[7] = test system: rat; test: concentration in kidney after dosing; conditions: dosed: benzo(a)pyrene, 40 umol/kg, iv, male, Sprague Dawley
[8] = test system: rat; test: concentration in adipose after dosing; conditions: dosed: benzo(a)pyrene, 40 umol/kg, iv, male, Sprague Dawley
[9] = test system: rat; test: concentration in blood after dosing (% dose/mL); conditions: dosed: benzo(a)pyrene, 117 nmol, iv, male, Sprague Dawley
[10] = test system: human; test: concentration in blood after dosing; conditions: dosed: methyl tert-butyl ether
Method in brief: as §1

[11] = test system: human; test: concentration in expired air after dosing; conditions: dosed: methyl tert-butyl ether, 15 mg, oral, male
Method in brief: as §1

[12] = test system: human; test: concentration in blood after dosing; negative times count back from the end of exposure; conditions: dosed: methyl tert-butyl ether, 25 ppm, inhalation, duration: 4 hr, male
Method in brief: as §1

ClC1C(Cl)C(Cl)C(Cl)C(Cl)C1Cl (stereo not given) [hexachlorocyclohexane]
[1]
Conditions	concentration in blood [ng/mL]
168 h	9220
336 h	12300
504 h	18400
672 h	24600
840 h	33800
1008 h	39900
1176 h	46100
1344 h	52200
1512 h	58400
1680 h	64500
1848 h	70700
2016 h	86000

c1ccc2c(c1)cc1ccc3cccc4ccc2c1c34 [benzo(a)pyrene]
Conditions	concentration in adipose [µmol/kg]	concentration in blood	concentration in feces [µmol/kg]	concentration in kidney [µmol/kg]	concentration in liver [µmol/kg]	concentration in lung [µmol/kg]	concentration in skin [µmol/kg]
[2], 2 h	–	–	–	–	–	–	7.56
[2], 4 h	–	–	–	–	–	–	2.74
[2], 8 h	–	–	–	–	–	–	1.7
[2], 16 h	–	–	–	–	–	–	0.783
[2], 24 h	–	–	–	–	–	–	0.102
[2], 33 h	–	–	–	–	–	–	0.0296
[2], 48 h	–	–	–	–	–	–	0.0205
[2], 72 h	–	–	–	–	–	–	0.018
[3], 2 h	–	–	–	–	–	17	–
[3], 4 h	–	–	–	–	–	10.2	–
[3], 8 h	–	–	–	–	–	17.6	–
[3], 16 h	–	–	–	–	–	16.9	–
[3], 24 h	–	–	–	–	–	8.02	–
[3], 33 h	–	–	–	–	–	11.2	–
[3], 48 h	–	–	–	–	–	7.35	–
[3], 72 h	–	–	–	–	–	5.18	–
[4], 2 h	–	–	0.0005	–	–	–	–
[4], 4 h	–	–	0.002	–	–	–	–
[4], 8 h	–	–	0.0127	–	–	–	–
[4], 16 h	–	–	0.0779	–	–	–	–
[4], 24 h	–	–	0.351	–	–	–	–
[4], 33 h	–	–	0.382	–	–	–	–
[4], 48 h	–	–	0.354	–	–	–	–
[4], 72 h	–	–	0.397	–	–	–	–
[5], 2 h	–	–	–	–	2.31	–	–
[5], 4 h	–	–	–	–	1.91	–	–
[5], 8 h	–	–	–	–	1.79	–	–
[5], 16 h	–	–	–	–	0.574	–	–
[5], 24 h	–	–	–	–	0.21	–	–
[5], 33 h	–	–	–	–	0.165	–	–
[5], 48 h	–	–	–	–	0.0546	–	–
[5], 72 h	–	–	–	–	0.0254	–	–
[6], 2 h	–	0.422 µmol/kg	–	–	–	–	–
[6], 4 h	–	0.118 µmol/kg	–	–	–	–	–
[6], 8 h	–	0.076 µmol/kg	–	–	–	–	–
[6], 16 h	–	0.0274 µmol/kg	–	–	–	–	–
[6], 24 h	–	0.0156 µmol/kg	–	–	–	–	–
[6], 33 h	–	0.0066 µmol/kg	–	–	–	–	–
[6], 48 h	–	0.005 µmol/kg	–	–	–	–	–
[6], 72 h	–	0.0024 µmol/kg	–	–	–	–	–
[7], 2 h	–	–	–	0.53	–	–	–
[7], 4 h	–	–	–	0.145	–	–	–
[7], 8 h	–	–	–	0.164	–	–	–
[7], 16 h	–	–	–	0.0435	–	–	–
[7], 24 h	–	–	–	0.0127	–	–	–
[7], 33 h	–	–	–	0.008	–	–	–
[7], 48 h	–	–	–	0.004	–	–	–
[7], 72 h	–	–	–	0.001	–	–	–
[8], 2 h	2.47	–	–	–	–	–	–
[8], 4 h	1.4	–	–	–	–	–	–
[8], 8 h	3.23	–	–	–	–	–	–
[8], 16 h	3.19	–	–	–	–	–	–
[8], 24 h	2.11	–	–	–	–	–	–
[8], 33 h	2.4	–	–	–	–	–	–
[8], 48 h	1.27	–	–	–	–	–	–
[8], 72 h	0.663	–	–	–	–	–	–
[9], 0.3233 h	–	0.081	–	–	–	–	–
[9], 0.4938 h	–	0.0586	–	–	–	–	–
[9], 0.7433 h	–	0.0404	–	–	–	–	–
[9], 0.9867 h	–	0.0307	–	–	–	–	–
[9], 1.736 h	–	0.012	–	–	–	–	–
[9], 2.474 h	–	0.00662	–	–	–	–	–
[9], 3.463 h	–	0.00438	–	–	–	–	–
[9], 3.977 h	–	0.00384	–	–	–	–	–
[9], 4.987 h	–	0.00267	–	–	–	–	–
[9], 55 s	–	0.859	–	–	–	–	–
[9], 206 s	–	0.278	–	–	–	–	–

COC(C)(C)C [methyl tert-butyl ether]
[10], inhalation, duration: 4 hr
Conditions	concentration in blood [nM]
0.01 h, 38.7 ppm	6650
2 h, 4.5 ppm	643
2.004 h, 38.7 ppm	2100
3.94 h, 4.5 ppm	354
3.996 h, 38.7 ppm	1020
6.01 h, 4.5 ppm	174
6.012 h, 38.7 ppm	606
7.951 h, 4.5 ppm	84
8.029 h, 38.7 ppm	395
10.04 h, 38.7 ppm	328
12.06 h, 38.7 ppm	253
22 s, 4.5 ppm	1930

[10], oral
Conditions	concentration in blood [nM]
0.9725 h, 5 mg	99.4
1.015 h, 15 mg	685
1.991 h, 5 mg	41.1
2.004 h, 15 mg	276
2.918 h, 15 mg	108
2.982 h, 5 mg	27.2
3.947 h, 5 mg	18.7
4.008 h, 15 mg	82
5.952 h, 5 mg	13.1
5.987 h, 15 mg	47.1
7.932 h, 5 mg	11.7
7.966 h, 15 mg	26.4
9.937 h, 5 mg	10.1
9.945 h, 15 mg	23.3
12 h, 15 mg	13
12.02 h, 5 mg	8.99

Conditions	concentration in blood [nM]	concentration in expired air [nM]
[11], 0.1656 h	–	77
[11], 0.3208 h	–	77
[11], 0.5071 h	–	51.41
[11], 0.6649 h	–	33.25
[11], 0.8305 h	–	28.15
[11], 0.9935 h	–	21.17
[11], 1.508 h	–	12.95
[11], 1.995 h	–	9.141
[11], 2.999 h	–	6.25
[11], 3.99 h	–	2.876
[11], 4.996 h	–	2.574
[11], 5.99 h	–	1.41
[12], 0.2914 h	7860	–
[12], 0.5342 h	6550	–
[12], 0.9123 h	5510	–
[12], 2.155 h	3310	–
[12], 6.883 h	651	–
[12], 20.1 h	40	–

[12], during exposure
Conditions	concentration in blood [nM]
-4 h	117
-3.335 h	6640
-2.225 h	7880
-1.277 h	9780
-0.1674 h	10600
